In ChEMBL document CHEMBL4304818, “1,3,4-Oxadiazol-2-ylbenzenesulfonamides as privileged structures for the inhibition of monoamine oxidase B” (Bioorg Med Chem Lett, 2019):

Experiments:
[1] = target: T1, Amine oxidase [flavin-containing] B (Homo sapiens, UniProt P27338); format: cell-based
T1 sequence (P27338 whole entry): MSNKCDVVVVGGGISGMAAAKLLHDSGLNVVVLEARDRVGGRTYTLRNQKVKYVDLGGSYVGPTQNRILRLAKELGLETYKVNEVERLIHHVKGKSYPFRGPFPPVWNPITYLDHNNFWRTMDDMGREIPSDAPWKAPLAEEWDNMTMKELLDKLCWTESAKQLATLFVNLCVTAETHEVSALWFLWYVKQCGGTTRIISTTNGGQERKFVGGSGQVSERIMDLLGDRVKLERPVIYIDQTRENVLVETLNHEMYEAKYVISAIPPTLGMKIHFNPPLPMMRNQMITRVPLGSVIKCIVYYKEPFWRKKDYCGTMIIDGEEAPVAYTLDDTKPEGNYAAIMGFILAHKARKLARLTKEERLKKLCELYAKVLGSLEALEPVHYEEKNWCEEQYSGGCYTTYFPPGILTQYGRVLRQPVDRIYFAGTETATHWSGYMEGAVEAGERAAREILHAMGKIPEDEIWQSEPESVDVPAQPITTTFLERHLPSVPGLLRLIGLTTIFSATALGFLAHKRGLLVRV

[2] = species on record: Homo sapiens; test: Selectivity index, ratio of IC50 for human recombinant MAO-A expressed in insect cells microsomes to IC50 for human recombinant MAO-B expressed in insect cells microsomes
In short: (§1)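 Recombinant human MAO-A and MAO-B as enzyme sources with kynuramine as non-selective substrate; product 4-hydroxyquinoline read by fluorescence spectrophotometry. Activity measured across a range of inhibitor concentrations, sigmoidal rate vs log[inhibitor] curves fitted for IC50; triplicate measurements, mean ± SD. Top concentration tested 100 µM. SI taken as IC50(MAO-A)/IC50(MAO-B).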

[3] = target: T2, Amine oxidase [flavin-containing] A (Homo sapiens, UniProt P21397); test: Inhibition of human recombinant MAO-A expressed in insect cells microsomes assessed as inhibition of 4-hydroxyquinoline formation using kynuramine as substrate incubated for 20 mins by fluorescence spectrophotometry analysis
T2 sequence (P21397 whole entry): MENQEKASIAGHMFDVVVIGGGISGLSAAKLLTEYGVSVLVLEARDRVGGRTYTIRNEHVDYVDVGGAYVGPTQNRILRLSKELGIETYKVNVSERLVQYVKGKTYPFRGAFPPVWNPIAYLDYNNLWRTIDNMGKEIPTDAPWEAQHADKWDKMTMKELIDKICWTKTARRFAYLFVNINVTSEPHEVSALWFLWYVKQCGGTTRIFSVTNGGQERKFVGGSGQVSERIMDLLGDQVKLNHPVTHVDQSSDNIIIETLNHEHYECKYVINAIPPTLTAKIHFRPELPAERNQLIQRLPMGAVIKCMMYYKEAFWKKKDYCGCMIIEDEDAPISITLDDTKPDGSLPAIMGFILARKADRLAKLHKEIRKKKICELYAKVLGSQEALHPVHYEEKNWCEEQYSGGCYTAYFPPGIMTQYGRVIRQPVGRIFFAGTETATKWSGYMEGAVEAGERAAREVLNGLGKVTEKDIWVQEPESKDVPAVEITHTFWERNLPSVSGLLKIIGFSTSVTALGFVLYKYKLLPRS
In short: as §1

[4] = target: T1, Amine oxidase [flavin-containing] B; test: Inhibition of human recombinant MAO-B expressed in insect cells microsomes assessed as enzyme residual activity preincubated at concentration of 4 times IC50 with enzyme for 24 hrs followed by twofold dilution and incubation at concentration of 2 times IC50 with enzyme for 20 mins using kynuramine as substrate by fluorescence spectrophotometry (reference value: 100%)
[5] = target: T1, Amine oxidase [flavin-containing] B; test: Reversible inhibition of human recombinant MAO-B expressed in insect cells microsomes assessed as enzyme residual activity preincubated at concentration of 4 times IC50 with enzyme for 15 mins followed by dialysis of enzyme-inhibitor mixture for 24 hrs followed by twofold dilution and incubation at concentration of 2 times IC50 with enzyme for 20 mins using kynuramine as substrate by fluorescence …

NS(=O)(=O)c1cc(-c2nnc(-c3ccccc3)o2)ccc1Cl
IC50 [1]: 0.439 µM
Ratio IC50 [2]: > 228
IC50 [3]: > 100 µM

NS(=O)(=O)c1ccc(C(=O)NNC(=O)c2ccc(Cl)c(Cl)c2)cc1
IC50 [1]: 10.1 µM
Ratio IC50 [2]: 1.3
IC50 [3]: 13.6 µM

NS(=O)(=O)c1ccc(C(=O)NNC(=O)c2ccc(F)cc2)cc1
IC50 [1]: > 100 µM
Ratio IC50 [2]: < 0.4
IC50 [3]: 39.6 µM

N#Cc1ccc(-c2nnc(-c3ccc(S(N)(=O)=O)cc3)o2)cc1
IC50 [1]: 0.318 µM
Ratio IC50 [2]: 76
IC50 [3]: 24.3 µM

NS(=O)(=O)c1ccc(C(=O)NNC(=O)c2ccccc2)cc1
IC50 [1]: > 100 µM
Ratio IC50 [2]: < 0.6
IC50 [3]: 62.8 µM

NS(=O)(=O)c1cccc(-c2nnc(-c3ccc(F)cc3)o2)c1
IC50 [1]: 0.975 µM
Ratio IC50 [2]: 35
IC50 [3]: 34.4 µM

N#Cc1ccc(C(=O)NNC(=O)c2ccc(S(N)(=O)=O)cc2)cc1
IC50 [1]: 1.17 µM
Ratio IC50 [2]: 14
IC50 [3]: 16.1 µM

NS(=O)(=O)c1ccc(-c2nnc(-c3ccc(Cl)c(Cl)c3)o2)cc1
Activity [4]: 44%
Activity [5]: 60%

NS(=O)(=O)c1ccc(-c2nnc(-c3ccccc3)o2)cc1
IC50 [1]: 0.168 µM
Ratio IC50 [2]: 380
IC50 [3]: 63.9 µM

Cc1ccc(-c2nnc(-c3ccccc3)o2)cc1S(N)(=O)=O
IC50 [1]: 0.767 µM
Ratio IC50 [2]: > 130
IC50 [3]: > 100 µM

NS(=O)(=O)c1ccc(-c2nnc(-c3ccc(F)cc3)o2)cc1
IC50 [1]: 0.079 µM
Ratio IC50 [2]: 1060
IC50 [3]: 83.8 µM

NS(=O)(=O)c1cccc(-c2nnc(-c3ccc(Cl)cc3)o2)c1
IC50 [1]: 0.21 µM
Ratio IC50 [2]: > 476
IC50 [3]: > 100 µM

Cc1ccc(-c2nnc(-c3cccc(S(N)(=O)=O)c3)o2)cc1
IC50 [1]: 0.571 µM
Ratio IC50 [2]: 108
IC50 [3]: 61.4 µM

NS(=O)(=O)c1ccc(C(=O)NNC(=O)c2ccc(Cl)cc2)cc1
IC50 [1]: 11.7 µM
Ratio IC50 [2]: 4.8
IC50 [3]: 55.9 µM

NS(=O)(=O)c1ccc(-c2nnc(-c3ccc(Cl)cc3)o2)cc1
IC50 [1]: 0.048 µM
Ratio IC50 [2]: 1420
IC50 [3]: 68 µM
